In ChEMBL document CHEMBL1145344, “Brunsvicamides A-C: sponge-related cyanobacterial peptides with Mycobacterium tuberculosis protein tyrosine phosphatase inhibitory activity” (J Med Chem, 2006):

Key:
[1] = biological target: Dual specificity protein phosphatase 3 (Homo sapiens, UniProt P51452); experiment: Inhibition of VHR
In short: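 VHR in 25 mM MOPS, 5 mM EDTA, 2 mM DTE, 0.025% NP-40, pre-incubated 10-15 min with inhibitor at 100-3.125 µM (2-fold). Reaction started with 1 mM p-nitrophenyl phosphate. Rate from the A405 slope versus control, in quadruplicate. IC50 was derived by linear extrapolation of velocity against log inhibitor concentration.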

[2] = biological target: T1, Low molecular weight protein-tyrosine phosphatase A (Mycobacterium tuberculosis, UniProt P9WIA1); experiment: Inhibition of Mycobacterium tuberculosis ptpA
T1 sequence (P9WIA1 whole entry): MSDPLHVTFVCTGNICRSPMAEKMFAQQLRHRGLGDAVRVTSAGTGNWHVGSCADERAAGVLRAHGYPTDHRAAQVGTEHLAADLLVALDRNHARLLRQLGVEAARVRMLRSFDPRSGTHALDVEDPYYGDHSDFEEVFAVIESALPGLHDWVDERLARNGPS
In short: (§1)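 MptpA or MptpB was expressed in E. coli BL21(DE3) with 1 mM IPTG for 4 h at 25 °C, then purified by Ni-NTA and Superdex 75 gel filtration. Enzyme was pre-incubated 10-15 min with inhibitor (100-3.125 µM, 2-fold) in 25 mM HEPES, 50 mM NaCl, 2.5 mM EDTA, 2 mM DTE, 0.025% NP-40. Reaction used 1 mM p-nitrophenyl phosphate, read as A405 slope, quadruplicate, IC50 from log-concentration extrapolation.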

[3] = biological target: T2, Phosphotyrosine-protein phosphatase PTPB (Mycobacterium tuberculosis, UniProt P96830); experiment: Inhibition of Mycobacterium tuberculosis ptpb; in short: as §1
T2 sequence (P96830 whole entry): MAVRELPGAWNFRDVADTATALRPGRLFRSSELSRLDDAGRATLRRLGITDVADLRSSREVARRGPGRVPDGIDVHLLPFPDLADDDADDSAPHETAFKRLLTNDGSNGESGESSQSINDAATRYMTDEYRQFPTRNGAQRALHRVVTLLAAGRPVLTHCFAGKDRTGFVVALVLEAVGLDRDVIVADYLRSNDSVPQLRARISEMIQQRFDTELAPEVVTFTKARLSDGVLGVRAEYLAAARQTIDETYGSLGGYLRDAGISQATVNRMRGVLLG

[4] = biological target: T3, M-phase inducer phosphatase 1 (Homo sapiens, UniProt P30304); experiment: Inhibition of CDC25a
T3 sequence (P30304 whole entry): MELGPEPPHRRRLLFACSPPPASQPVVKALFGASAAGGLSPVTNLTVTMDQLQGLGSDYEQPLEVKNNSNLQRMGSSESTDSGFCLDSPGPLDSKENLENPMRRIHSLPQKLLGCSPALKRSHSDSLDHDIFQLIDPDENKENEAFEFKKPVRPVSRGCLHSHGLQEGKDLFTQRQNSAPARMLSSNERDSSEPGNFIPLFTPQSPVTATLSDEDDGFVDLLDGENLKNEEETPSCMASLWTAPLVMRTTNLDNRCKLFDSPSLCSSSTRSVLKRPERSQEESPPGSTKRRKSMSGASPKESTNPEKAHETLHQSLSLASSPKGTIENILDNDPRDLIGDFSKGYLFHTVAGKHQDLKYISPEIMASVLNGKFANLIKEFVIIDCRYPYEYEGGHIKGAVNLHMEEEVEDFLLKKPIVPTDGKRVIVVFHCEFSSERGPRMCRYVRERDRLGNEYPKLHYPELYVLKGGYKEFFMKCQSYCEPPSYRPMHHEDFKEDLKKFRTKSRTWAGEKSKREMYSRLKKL
In short: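 Recombinant CDC25A, pre-incubated 10-15 min with inhibitor in 50 mM Tris, 50 mM NaCl, 0.1 mM EDTA, 2 mM DTE, 0.025% NP-40. Started with p-nitrophenyl phosphate at 50 mM final. Inhibitor at 100-3.125 µM in 2-fold steps. Rate was taken from the A405 slope versus an uninhibited control, in quadruplicate. IC50 came from linear extrapolation against log concentration.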

[5] = biological target: T4, Tyrosine-protein phosphatase non-receptor type 1 (Homo sapiens, UniProt P18031); experiment: Inhibition of PTP1b
T4 sequence (P18031 whole entry): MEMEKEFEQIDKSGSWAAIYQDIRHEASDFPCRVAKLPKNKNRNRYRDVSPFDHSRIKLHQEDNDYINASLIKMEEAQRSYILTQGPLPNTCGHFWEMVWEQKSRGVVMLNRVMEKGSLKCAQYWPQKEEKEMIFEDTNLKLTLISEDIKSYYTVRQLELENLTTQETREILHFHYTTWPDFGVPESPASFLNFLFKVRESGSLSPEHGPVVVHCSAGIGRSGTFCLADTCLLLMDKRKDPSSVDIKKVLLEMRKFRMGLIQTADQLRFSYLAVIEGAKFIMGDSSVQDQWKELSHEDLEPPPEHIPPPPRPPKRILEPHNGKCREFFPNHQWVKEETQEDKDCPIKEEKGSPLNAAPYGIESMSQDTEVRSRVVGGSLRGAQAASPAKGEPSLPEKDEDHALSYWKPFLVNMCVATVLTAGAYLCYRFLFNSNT
In short: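 PTP1b pre-incubated 10-15 min with inhibitor (2-fold series, 100 down to 3.125 µM) in 25 mM HEPES, 50 mM NaCl, 2.5 mM EDTA, 2 mM DTE, 0.025% NP-40. Reaction started with 1 mM p-nitrophenyl phosphate. Velocity from the A405 slope relative to an inhibitor-free control, quadruplicates. IC50 by linear extrapolation of velocity versus log concentration, with 100 µM as the upper limit.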

[6] = biological target: T5, Tyrosine-protein phosphatase non-receptor type 11 (Homo sapiens, UniProt Q06124); experiment: Inhibition of SHP2
T5 sequence (Q06124 whole entry): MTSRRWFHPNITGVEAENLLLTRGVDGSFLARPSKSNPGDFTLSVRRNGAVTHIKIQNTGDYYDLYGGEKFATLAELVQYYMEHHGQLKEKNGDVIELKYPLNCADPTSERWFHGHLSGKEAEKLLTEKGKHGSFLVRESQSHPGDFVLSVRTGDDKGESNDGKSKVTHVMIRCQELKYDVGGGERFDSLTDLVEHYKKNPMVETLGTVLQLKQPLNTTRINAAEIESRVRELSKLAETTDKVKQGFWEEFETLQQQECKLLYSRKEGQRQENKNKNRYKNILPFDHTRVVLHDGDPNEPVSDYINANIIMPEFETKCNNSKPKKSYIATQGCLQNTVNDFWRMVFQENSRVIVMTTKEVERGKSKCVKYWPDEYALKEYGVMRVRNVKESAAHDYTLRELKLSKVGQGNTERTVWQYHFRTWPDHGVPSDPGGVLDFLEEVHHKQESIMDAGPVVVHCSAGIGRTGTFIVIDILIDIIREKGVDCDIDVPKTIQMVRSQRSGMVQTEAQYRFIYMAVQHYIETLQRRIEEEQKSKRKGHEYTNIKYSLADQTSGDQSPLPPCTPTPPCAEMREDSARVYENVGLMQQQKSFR
In short: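 SHP2 pre-incubated 10-15 min with a 2-fold inhibitor series (100-3.125 µM) in buffer with 2 mM DTE and 0.025% NP-40. Reaction used 1 mM p-nitrophenyl phosphate. Enzyme was set to give 1-2 OD405/h. Velocity was taken from the A405 slope, with quadruplicate wells. IC50 came from linear extrapolation against log concentration.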

Sequence of Dual specificity protein phosphatase 3 (P51452 whole entry): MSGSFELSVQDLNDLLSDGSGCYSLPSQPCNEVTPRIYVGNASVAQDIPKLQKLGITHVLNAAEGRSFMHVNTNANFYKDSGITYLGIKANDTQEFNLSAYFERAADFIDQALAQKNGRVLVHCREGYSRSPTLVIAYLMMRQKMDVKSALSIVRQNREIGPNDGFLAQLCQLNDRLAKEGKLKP

Compound	IC50 [1]	IC50 [2]	IC50 [3]	IC50 [4]	IC50 [5]	IC50 [6]
CC[C@H](C)[C@H](NC(=O)N[C@@H]1CCCCNC(=O)[C@H](Cc2ccccc2)NC(=O)[C@H](Cc2c[nH]c3ccccc23)N(C)C(=O)[C@H](CC(C)C)NC(=O)[C@H]([C@@H](C)CC)NC1=O)C(=O)O	> 100 µM	> 100 µM	7.3 µM	> 100 µM	–	–
CC[C@H](C)[C@H](NC(=O)N[C@@H]1CCCCNC(=O)[C@H](Cc2ccccc2)NC(=O)[C@H](Cc2c[nH]c3ccccc23)N(C)C(=O)[C@H](CC(C)C)NC(=O)[C@H](C(C)C)NC1=O)C(=O)O [BRUNSVICAMIDE A]	> 100 µM	> 100 µM	64.2 µM	> 100 µM	–	–
CC[C@H](C)[C@H](NC(=O)N[C@H]1CCCCNC(=O)[C@H](Cc2ccccc2)NC(=O)[C@H](Cc2c[nH]c3ccccc23)N(C)C(=O)[C@H](CC(C)C)NC(=O)[C@H]([C@@H](C)CC)NC1=O)C(=O)O	–	–	–	–	> 100 µM	> 100 µM
CC[C@H](C)[C@H](NC(=O)N[C@H]1CCCCNC(=O)[C@H](Cc2ccccc2)NC(=O)[C@H](Cc2c[nH]c3ccccc23)N(C)C(=O)[C@H](CC(C)C)NC(=O)[C@H](C(C)C)NC1=O)C(=O)O [BRUNSVICAMIDE A]	–	–	–	–	> 100 µM	> 100 µM
